hERG protect: compounds protecting human hERG from proarrhythmic drug block. CHO-hERG, FluxOR thallium flux, dofetilide IC70 present. 0.51% of 310,000 active. activation (rescue from dofetilide block), less the hit threshold, % at 10 µM. AID 1511;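 active = activation above the mean of controls blocked by dofetilide plus 5 SD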;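 note: thallium influx through hERG after potassium depolarization seen as dye fluorescence rise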
KCNQ1 act: human KCNQ1 channel potentiation or activation; CHO-K1 KCNQ1, thallium flux FluxOR fluorescence; active compounds read high; 0.35% of 310,000 active; B-score at 10 µM;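 active = fluorescence ratio B-score, a plate-corrected score, at least three library SD, with initial intensity B-score within 5 SD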
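assay system = CHO-K1 cells stably expressing KCNQ1 | medium = assay buffer, equal DMSO in all wells | timing = 37 °C overnight plating, 90-min dark dye load, 20-min compound pretreatment | measured by = kinetic FluxOR thallium fluorescence, 10-s 1-Hz baseline, 110-s post-stimulus read | measure = fluorescence change relative to baseline, converted to B score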
Kir21 inh: Kir2.1 (mouse) channel inhibition; HEK293-Kir2.1, FluxOR thallium flux fluorescence; active compounds read low; B-score at 10 µM; 0.85% of 310,000 active; AID 1672;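 active = fluorescence ratio B-score at or below minus 3 SD of library scores, with starting-brightness B-score within 2 SD, cut at about -4.2 in these data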;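 note: channel flux triggered by added potassium and thallium sulfate stimulus; B-score of peak minus minimum fluorescence over baseline after thallium stimulus; more negative B-score means stronger Kir2.1 block with less thallium influx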
KCNK3 block: human KCNK3 channel inhibition, primary screen; O14649; CHO-KCNK3 thallium flux, FluxOR fluorescence; active compounds read low; B-score at 10 µM; 0.84% of 340,000 active;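 active = B-score under library mean minus 4 SD, starting fluorescence ratio at most library mean plus 5 SD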;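 note: more negative B-score means stronger inhibition of thallium flux through KCNK3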
KCNK9 block: human KCNK9 channel inhibition. Q9NPC2. HEK293 KCNK9, FluxOR thallium flux fluorescence; active compounds read low. B-score at 10 µM. 1.2% of 310,000 active;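 active = ratio B-score over 3 SD below the library mean, with starting fluorescence within 5 SD of its mean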;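 note: negative B-score means less thallium flux so channel inhibition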
KCNQ1 inh: blocks the human KCNQ1 potassium channel; 1.3% of 310,000 active; P51787; CHO-K1 KCNQ1, FluxOR thallium flux fluorescence; active compounds read high; B-score at 10 µM;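 active = compounds whose thallium flux B-score, printed positive for inhibition, exceeds three library SD while starting fluorescence stays within three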;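 note: channel opened by potassium depolarization with thallium stimulus after 20 min compound exposure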
KCNK9 inh conf: confirmation of human KCNK9 potassium channel inhibitors; shares compounds with KCNK9 block; HEK293 KCNK9 cells, FluxOR thallium flux fluorescence; inhibition, % at 10 µM; 43% of 4,900 active;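 active = thallium signal inhibited by more than 5 SD of the compound-free buffer control wells, on both duplicate plates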;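 note: 0% = assay buffer control wells without compound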
Kir21 sel: mouse Kir2.1 off-target activity of KCNK9 modulators | shares compounds with KCNK9 block | Kir2.1 cells, FluxOR thallium flux fluorescence | inhibition, % at 10 µM | 4% of 4,900 active | AID 492993;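 active = thallium signal drop more than 5 SD beyond the mean of the no-compound control wells, seen in both duplicate plates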;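 note: signal is fluorescence rise after thallium addition divided by baseline fluorescence; plate controls were assay buffer only for no effect and full block by chlorpromazine control for full effect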
KCNK9 uninduced: second counter-screen for KCNK9 modulators: effect in non-induced cells | shares compounds with KCNK9 block | non-induced KCNK9-HEK293, FluxOR thallium flux | inhibition, % at 10 µM | 40% of 4,900 active | AID 492997;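 active = thallium signal drop beyond 5 SD of the untreated control mean, on both duplicate plates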;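 note: plate controls were buffer only IC0 wells for no effect and SID17386958 at its maximal inhibitory level for full effect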
* marks the source's active call; other numbers are inactive results; i = inactive; / = no result shown. In the library only some 3.7% were active in any assay of this set; here they are far more common.

SMILES | hERG protect | KCNQ1 act | Kir21 inh | KCNK3 block | KCNK9 block | KCNQ1 inh | KCNK9 inh conf | Kir21 sel | KCNK9 uninduced
Cc1ccc(Cl)cc1N1CCN(C(=O)CN(c2ccccc2)S(=O)(=O)N(C)C)CC1 | -13.0 | i | 0.27 | i | -9.03* | i | 27.5%* | i | 34.0%*
COc1ccccc1Nc1nc(N)nc(CN2CCC(Cc3ccccc3)CC2)n1 | -18.9 | i | -2.7 | i | i | i | / | / | /
COc1ccccc1NS(=O)(=O)c1cc(NC(=O)COc2ccccc2F)ccc1N1CCOCC1 | / | / | / | i | / | / | / | / | /
CC1Cc2ccccc2N1Cc1ccc([N+](=O)[O-])cc1 (stereo unspecified) | -11.4 | i | -0.84 | i | i | i | / | / | /
Cc1c(C(=O)c2ccccc2)oc2ccc3ccccc3c12 | -3.9 | i | -1.23 | i | -11.4* | i | 56.5%* | i | 39.5%*
CCC(c1nnnn1C(C)(C)C)N1CCN(c2cc(Cl)ccc2C)CC1 (stereo unspecified) | -4.6 | i | 2.35 | -8.88* | -9.92* | i | 49.0%* | i | 47.0%*
CCc1nnc(NC(=O)c2cc(S(=O)(=O)N3CCN(c4ccccc4)CC3)ccc2Cl)s1 | -0.8 | i | -0.36 | i | i | i | / | / | /
CC(C)(C)c1ccc(OCCCC(=O)Nc2cccc(S(=O)(=O)N3CCOCC3)c2)cc1 | / | / | / | i | / | / | / | / | /
O=C(Nc1ccccc1)C1=C[C@H](c2csc3ccccc23)C[C@H](OCc2ccc(CO)cc2)O1 | -3.7 | i | 2.16 | i | -9.1* | i | 45.5%* | i | 35.5%*
CCOc1ccc(OCC)c(Nc2cc(C)nc3ncnn23)c1 | -5.2 | i | -0.04 | i | i | i | i | i | 24.5%*
COC(=O)c1c(C)[nH]c(C(=O)COC(=O)CCNS(=O)(=O)c2cccc(C(F)(F)F)c2)c1C | / | / | / | i | / | / | / | / | /
O=C(NCc1ccccc1)C1=C[C@H](c2ccc(Br)cc2)C[C@H](OCCCCO)O1 | -8.6 | i | -0.47 | i | i | i | i | i | i
Cc1nn(-c2cccc(Cl)c2)c(Cl)c1/C=N/NC(=O)c1cccs1 | -5.6 | i | -1.58 | i | -10.5* | i | 60.0%* | i | 31.0%*
Cc1ccc(C(=O)O/N=C/c2c(C(F)(F)F)nn(C)c2Sc2ccc(Cl)cc2)cc1 | -7.1 | i | 1.14 | i | i | i | i | i | i
O=C(c1cc(Cl)nc2ccccc12)N1CCc2ccccc2C1 | -29.4 | i | 0.13 | i | i | i | / | / | /
CC1=NN(c2ccccc2)C(=O)/C1=C\C=C1/N(C)c2ccccc2C1(C)C | -12.3 | i | 3.14 | i | i | i | / | / | /
CC1(c2ccc(OC(F)F)cc2)NC(=O)N(CC(=O)Nc2ccc3c(c2)OCO3)C1=O (stereo unspecified) | -16.1 | 13* | -1.1 | i | -9.8* | i | i | i | 31.0%*
CC(OC(=O)Cn1[nH]c(=O)c2ccccc2c1=O)C(=O)NC1(C#N)CCCCC1 (stereo unspecified) | -9.9 | i | -0.21 | i | i | i | / | / | /
NC(=O)c1ccccc1OCc1nc2ccccc2s1 | -14.2 | i | 1.67 | i | i | i | i | i | i
CC1CCN(C(=O)CN(c2ccc(Cl)c(C(F)(F)F)c2)S(C)(=O)=O)CC1 | -7.4 | i | -1.19 | i | i | i | / | / | /
O=C(O)c1ccc(COc2ccccc2Cl)cc1 | -9.3 | i | -2.62 | i | i | i | / | / | /

Screening results (PubChem)
